Source: ChEMBL document CHEMBL3044834, “Novel protoporphyrinogen oxidase inhibitors: 3H-pyrazolo[3,4-d][1,2,3]triazin-4-one derivatives” (J Agric Food Chem, 2008)

Key:
Type in all cases: functional
[1] = system: Digitaria sanguinalis; experiment: Herbicidal activity against Digitaria sanguinalis (hairy crabgrass) assessed as inhibition of fresh weed plant weight at 1500 g/ha using pre-emergence treatment protocol
[2] = system: Amaranthus retroflexus; experiment: Herbicidal activity against Amaranthus retroflexus assessed as inhibition of fresh weed plant weight at 1500 g/ha using post-emergence treatment protocol
Procedure, shortened: (§1)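 Test compounds made up as emulsions by dissolving in 100 µL N,N-dimethylformamide, then adding a little Tween 20 and water. For post-emergence, weed seedlings at one leaf and one stem were sprayed at the same rates as the pre-emergence test. Fresh weight was recorded 15 days after treatment and expressed as percent inhibition versus controls. All treatments were run in triplicate.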

[3] = system: Amaranthus retroflexus; experiment: Herbicidal activity against Amaranthus retroflexus assessed as inhibition of fresh weed plant weight at 1500 g/ha using pre-emergence treatment protocol
[4] = system: Brassica rapa subsp. oleifera; experiment: Herbicidal activity against Brassica rapa subsp. oleifera assessed as inhibition of fresh weed plant weight at 187.5 g/ha using post-emergence treatment protocol; procedure, shortened: as §1
[5] = system: Brassica rapa subsp. oleifera; experiment: Herbicidal activity against Brassica rapa subsp. oleifera assessed as inhibition of fresh weed plant weight at 375 g/ha using post-emergence treatment protocol; procedure, shortened: as §1
[6] = system: Brassica rapa subsp. oleifera; experiment: Herbicidal activity against Brassica rapa subsp. oleifera assessed as inhibition of fresh weed plant weight at 750 g/ha using post-emergence treatment protocol; procedure, shortened: as §1
[7] = system: Brassica rapa subsp. oleifera; experiment: Herbicidal activity against Brassica rapa subsp. oleifera assessed as inhibition of fresh weed plant weight at 93.75 g/ha using pre-emergence treatment protocol
[8] = system: Brassica rapa subsp. oleifera; experiment: Herbicidal activity against Brassica rapa subsp. oleifera assessed as inhibition of fresh weed plant weight at 187.5 g/ha using pre-emergence treatment protocol
[9] = system: Brassica rapa subsp. oleifera; experiment: Herbicidal activity against Brassica rapa subsp. oleifera assessed as inhibition of fresh weed plant weight at 375 g/ha using pre-emergence treatment protocol
[10] = system: Brassica rapa subsp. oleifera; experiment: Herbicidal activity against Brassica rapa subsp. oleifera assessed as inhibition of fresh weed plant weight at 750 g/ha using pre-emergence treatment protocol
[11] = system: Digitaria sanguinalis; experiment: Herbicidal activity against Digitaria sanguinalis (hairy crabgrass) assessed as inhibition of fresh weed plant weight at 1500 g/ha using post-emergence treatment protocol; procedure, shortened: as §1
[12] = system: Brassica rapa subsp. oleifera; experiment: Herbicidal activity against Brassica rapa subsp. oleifera assessed as inhibition of fresh weed plant weight at 1500 g/ha using post-emergence treatment protocol; procedure, shortened: as §1
[13] = system: Brassica rapa subsp. oleifera; experiment: Herbicidal activity against Brassica rapa subsp. oleifera assessed as inhibition of fresh weed plant weight at 1500 g/ha using pre-emergence treatment protocol
[14] = system: Echinochloa crus-galli; experiment: Herbicidal activity against Echinochloa crus-galli (barnyard grass) assessed as inhibition of fresh weed plant weight at 750 g/ha using pre-emergence treatment protocol
[15] = system: Amaranthus retroflexus; experiment: Herbicidal activity against Amaranthus retroflexus assessed as inhibition of fresh weed plant weight at 93.75 g/ha using post-emergence treatment protocol; procedure, shortened: as §1
[16] = system: Amaranthus retroflexus; experiment: Herbicidal activity against Amaranthus retroflexus assessed as inhibition of fresh weed plant weight at 750 g/ha using pre-emergence treatment protocol; procedure, shortened: as §1
[17] = system: Amaranthus retroflexus; experiment: Herbicidal activity against Amaranthus retroflexus assessed as inhibition of fresh weed plant weight at 375 g/ha using pre-emergence treatment protocol
[18] = system: Brassica rapa subsp. oleifera; experiment: Herbicidal activity against Brassica rapa subsp. oleifera assessed as inhibition of fresh weed plant weight at 93.75 g/ha using post-emergence treatment protocol; procedure, shortened: as §1
[19] = system: Digitaria sanguinalis; experiment: Herbicidal activity against Digitaria sanguinalis (hairy crabgrass) assessed as inhibition of fresh weed plant weight at 187.5 g/ha using pre-emergence treatment protocol
[20] = system: Digitaria sanguinalis; experiment: Herbicidal activity against Digitaria sanguinalis (hairy crabgrass) assessed as inhibition of fresh weed plant weight at 93.75 g/ha using pre-emergence treatment protocol
[21] = system: Amaranthus retroflexus; experiment: Herbicidal activity against Amaranthus retroflexus assessed as inhibition of fresh weed plant weight at 187.5 g/ha using post-emergence treatment protocol; procedure, shortened: as §1
[22] = system: Digitaria sanguinalis; experiment: Herbicidal activity against Digitaria sanguinalis (hairy crabgrass) assessed as inhibition of fresh weed plant weight at 750 g/ha using post-emergence treatment protocol; procedure, shortened: as §1
[23] = system: Amaranthus retroflexus; experiment: Herbicidal activity against Amaranthus retroflexus assessed as inhibition of fresh weed plant weight at 187.5 g/ha using pre-emergence treatment protocol
[24] = system: Amaranthus retroflexus; experiment: Herbicidal activity against Amaranthus retroflexus assessed as inhibition of fresh weed plant weight at 93.75 g/ha using pre-emergence treatment protocol
[25] = system: Amaranthus retroflexus; experiment: Herbicidal activity against Amaranthus retroflexus assessed as inhibition of fresh weed plant weight at 750 g/ha using post-emergence treatment protocol; procedure, shortened: as §1
[26] = system: Amaranthus retroflexus; experiment: Herbicidal activity against Amaranthus retroflexus assessed as inhibition of fresh weed plant weight at 375 g/ha using post-emergence treatment protocol; procedure, shortened: as §1
[27] = system: Echinochloa crus-galli; experiment: Herbicidal activity against Echinochloa crus-galli (barnyard grass) assessed as inhibition of fresh weed plant weight at 750 g/ha using post-emergence treatment protocol; procedure, shortened: as §1
[28] = system: Echinochloa crus-galli; experiment: Herbicidal activity against Echinochloa crus-galli (barnyard grass) assessed as inhibition of fresh weed plant weight at 375 g/ha using post-emergence treatment protocol; procedure, shortened: as §1
[29] = system: Echinochloa crus-galli; experiment: Herbicidal activity against Echinochloa crus-galli (barnyard grass) assessed as inhibition of fresh weed plant weight at 187.5 g/ha using post-emergence treatment protocol; procedure, shortened: as §1
[30] = system: Echinochloa crus-galli; experiment: Herbicidal activity against Echinochloa crus-galli (barnyard grass) assessed as inhibition of fresh weed plant weight at 93.75 g/ha using post-emergence treatment protocol; procedure, shortened: as §1
[31] = system: Digitaria sanguinalis; experiment: Herbicidal activity against Digitaria sanguinalis (hairy crabgrass) assessed as inhibition of fresh weed plant weight at 750 g/ha using pre-emergence treatment protocol
[32] = system: Digitaria sanguinalis; experiment: Herbicidal activity against Digitaria sanguinalis (hairy crabgrass) assessed as inhibition of fresh weed plant weight at 375 g/ha using pre-emergence treatment protocol
[33] = system: Digitaria sanguinalis; experiment: Herbicidal activity against Digitaria sanguinalis (hairy crabgrass) assessed as inhibition of fresh weed plant weight at 375 g/ha using post-emergence treatment protocol; procedure, shortened: as §1
[34] = system: Digitaria sanguinalis; experiment: Herbicidal activity against Digitaria sanguinalis (hairy crabgrass) assessed as inhibition of fresh weed plant weight at 187.5 g/ha using post-emergence treatment protocol; procedure, shortened: as §1
[35] = system: Digitaria sanguinalis; experiment: Herbicidal activity against Digitaria sanguinalis (hairy crabgrass) assessed as inhibition of fresh weed plant weight at 93.75 g/ha using post-emergence treatment protocol; procedure, shortened: as §1
[36] = system: Echinochloa crus-galli; experiment: Herbicidal activity against Echinochloa crus-galli (barnyard grass) assessed as inhibition of fresh weed plant weight at 375 g/ha using pre-emergence treatment protocol; procedure, shortened: as §1
[37] = system: Echinochloa crus-galli; experiment: Herbicidal activity against Echinochloa crus-galli (barnyard grass) assessed as inhibition of fresh weed plant weight at 187.5 g/ha using pre-emergence treatment protocol; procedure, shortened: as §1
[38] = system: Echinochloa crus-galli; experiment: Herbicidal activity against Echinochloa crus-galli (barnyard grass) assessed as inhibition of fresh weed plant weight at 93.75 g/ha using pre-emergence treatment protocol
[39] = system: Echinochloa crus-galli; experiment: Herbicidal activity against Echinochloa crus-galli (barnyard grass) assessed as inhibition of fresh weed plant weight at 1500 g/ha using pre-emergence treatment protocol
[40] = system: Echinochloa crus-galli; experiment: Herbicidal activity against Echinochloa crus-galli (barnyard grass) assessed as inhibition of fresh weed plant weight at 1500 g/ha using post-emergence treatment protocol; procedure, shortened: as §1

| SMILES | inhibition at 1500 g/ha [1] | inhibition at 1500 g/ha [2] | inhibition at 1500 g/ha [3] | inhibition at 187.5 g/ha [4] | inhibition at 375 g/ha [5] | inhibition at 750 g/ha [6] | inhibition at 93.75 g/ha [7] | inhibition at 187.5 g/ha [8] | inhibition at 375 g/ha [9] | inhibition at 750 g/ha [10] | inhibition at 1500 g/ha [11] | inhibition at 1500 g/ha [12] | inhibition at 1500 g/ha [13] | inhibition at 750 g/ha [14] | inhibition at 93.75 g/ha [15] | inhibition at 750 g/ha [16] | inhibition at 375 g/ha [17] | inhibition at 93.75 g/ha [18] | inhibition at 187.5 g/ha [19] | inhibition at 93.75 g/ha [20] | further results |
| --- | --- | --- | --- | --- | --- | --- | --- | --- | --- | --- | --- | --- | --- | --- | --- | --- | --- | --- | --- | --- | --- |
| C#CCN1C(=O)COc2cc(F)c(-n3nnc4nn(CC=C)cc4c3=O)cc21 | 80.7% | 100% | 100% | 0% | 38.9% | 50.4% | 26% | 90.8% | 100% | 100% | 32.7% | 70.9% | 100% | 95.7% | 30.6% | 100% | 100% | 0% | 16.3% | 6.1% | inhibition at 187.5 g/ha [21]: 40.5%; inhibition at 750 g/ha [22]: 0%; inhibition at 187.5 g/ha [23]: 100%; inhibition at 93.75 g/ha [24]: 100%; inhibition at 750 g/ha [25]: 100%; inhibition at 375 g/ha [26]: 48.8%; inhibition at 750 g/ha [27]: 23.6%; inhibition at 375 g/ha [28]: 17.6%; inhibition at 187.5 g/ha [29]: 14.7%; inhibition at 93.75 g/ha [30]: 12.1%; inhibition at 750 g/ha [31]: 67.4%; inhibition at 375 g/ha [32]: 24.5%; inhibition at 375 g/ha [33]: 0%; inhibition at 187.5 g/ha [34]: 0%; inhibition at 93.75 g/ha [35]: 0%; inhibition at 375 g/ha [36]: 49.1%; inhibition at 187.5 g/ha [37]: 13.3%; inhibition at 93.75 g/ha [38]: 3.5%; inhibition at 1500 g/ha [39]: 100%; inhibition at 1500 g/ha [40]: 38.7% |
| C=CCN1C(=O)COc2cc(F)c(-n3nnc4nn(CC=C)cc4c3=O)cc21 | 90% | 100% | 100% | 12.3% | 60.8% | 88.5% | 51.2% | 95.9% | 100% | 100% | 0% | 95.6% | 100% | 89.7% | 28.9% | 100% | 100% | 10.2% | 16.3% | 6.1% | inhibition at 187.5 g/ha [21]: 45.5%; inhibition at 750 g/ha [22]: 0%; inhibition at 187.5 g/ha [23]: 100%; inhibition at 93.75 g/ha [24]: 100%; inhibition at 750 g/ha [25]: 100%; inhibition at 375 g/ha [26]: 83.5%; inhibition at 750 g/ha [27]: 18.1%; inhibition at 375 g/ha [28]: 17.2%; inhibition at 187.5 g/ha [29]: 2.8%; inhibition at 93.75 g/ha [30]: 0%; inhibition at 750 g/ha [31]: 75.5%; inhibition at 375 g/ha [32]: 40.8%; inhibition at 375 g/ha [33]: 0%; inhibition at 187.5 g/ha [34]: 0%; inhibition at 93.75 g/ha [35]: 0%; inhibition at 375 g/ha [36]: 27.9%; inhibition at 187.5 g/ha [37]: 18.2%; inhibition at 93.75 g/ha [38]: 8.2%; inhibition at 1500 g/ha [39]: 100%; inhibition at 1500 g/ha [40]: 30.8% |
